The results in this text go back to ChEMBL document CHEMBL4680135, “Design, synthesis and biological evaluation of indole-2-carboxylic acid derivatives as IDO1/TDO dual inhibitors” (Eur J Med Chem, 2020).

Data set [1] relates to B16-F10. The data set is described as follows: Antitumor activity against mouse B16F10 cells xenografted in C57BL6 mouse assessed as tumor growth inhibition at 50 mg/kg, po administered for 19 consecutive days relative to control. Format: functional. The note with it: 456 h, time 19 day, read-out: TGI. The procedure, abridged:
(§1)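 B16F10 melanoma cells harvested in saline; 1×10^6 cells injected subcutaneously into C57BL/6 mice on day 0. Mice randomized; daily oral dosing from day 1, compound in 0.5% CMC-Na, vehicle controls given 0.5% CMC-Na orally; cyclophosphamide 100 mg/kg i.p. as reference group.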

In data set [2] the test system is A 172. Briefly: Inhibition of IDO1/TDO in IFNgamma-stimulated human A172 cells assessed as reduction in kynurenine formation at 100 uM using L-tryptophan as substrate incubated for 48 hrs by microplate reader analysis relative to control. The format is cell-based. The procedure, abridged: (§2)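 A172 cells seeded at 4×10^4/well, next day given compound in 10% serum medium with IFNγ (final 100 ng/mL) and Trp (final 1 mmol/L), 48 h. Supernatant treated with 30% (w/v) TCA, heated 65 °C 15 min, mixed with 2% p-dimethylaminobenzaldehyde in acetic acid; kynurenine pigment read at 490 nm.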

Data set [3] addresses Tryptophan 2,3-dioxygenase (Homo sapiens, UniProt P48775). The data set is described as follows: Inhibition of recombinant human TDO assessed as reduction in kynurenine formation using L-tryptophan as substrate incubated for 45 mins by microplate reader assay. The gist of the method:
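Purified recombinant human TDO (0.05 μM) in 100 mM potassium phosphate pH 6.5 with 40 mM neutralized ascorbate, 200 μg/mL catalase, 20 μM methylene blue, L-Trp substrate and compound; 37 °C, 45 min. Stopped with 30% TCA, 65 °C 15 min, then 2% p-dimethylaminobenzaldehyde in acetic acid; absorbance 490 nm; IC50 by curve fitting.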

A short description of data set [4]: Toxicity in C57BL/6 mouse xenografted with mouse B16F10 cells assessed as body weight loss at 50 to 100 mg/kg, po administered for 19 consecutive days. The format is organism-based. As to conditions: in vivo, 456 h, dose 50-100 mg/kg, time 19 day. The procedure, abridged:
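B16F10 cells (1×10^6) implanted subcutaneously in C57BL/6 mice on day 0; daily oral treatment from day 1 with compound suspended in 0.5% CMC-Na, vehicle group receiving 0.5% CMC-Na. Body weight of treated mice compared against vehicle control group.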

For data set [5], the target named is Indoleamine 2,3-dioxygenase 1 (Homo sapiens, UniProt P14902). Briefly: Inhibition of recombinant human IDO1 assessed as reduction in kynurenine formation using L-tryptophan as substrate incubated for 45 mins by microplate reader assay.
For data set [6], the system named is B16-F10. The data set is described as follows: Antitumor activity against mouse B16F10 cells xenografted in C57BL/6 mouse assessed as tumor growth inhibition at 100 mg/kg, po administered for 19 consecutive days relative to control. Format: functional. The note with it: 456 h, time 19 day, read-out: TGI. The gist of the method: as §1
Data set [7] concerns A 172. The data set is described as follows: Inhibition of IDO1/TDO in IFNgamma-stimulated human A172 cells assessed as reduction in kynurenine formation at 50 uM using L-tryptophan as substrate incubated for 48 hrs by microplate reader analysis relative to control. Format: cell-based. The gist of the method:
as §2

For data set [8], the system named is T-lymphocyte. Briefly: Reversal of IDO1/TDO-mediated suppression of mouse T-lymphocyte proliferation assessed as increase in mytomycin C treated LLC cells stimulated T-cells proliferation at 10 uM incubated for 3 days by Cell Titer Glo luminescent cell viability assay. The format is cell-based. The note with it: time 3.0 day. The gist of the method:
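Responder T lymphocytes from BALB/c mouse splenocytes (1×10^5/well) in RPMI 1640 with 10% FBS co-cultured with 1×10^4 LLC stimulator cells pretreated with mitomycin C (final 25 µg/mL, 37 °C, 1 h, washed thrice), plus compound; 37 °C, 5% CO₂, 3 days. Proliferation by CellTiter-Glo luminescence; mean of three replicate wells with SEM.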
A general note: In ATP-based viability assays light output follows the ATP content of the culture.

The source made the active and inactive calls. The calls are words filed in the database; no cut-off is given here.

Sequence of Tryptophan 2,3-dioxygenase (P48775 whole entry): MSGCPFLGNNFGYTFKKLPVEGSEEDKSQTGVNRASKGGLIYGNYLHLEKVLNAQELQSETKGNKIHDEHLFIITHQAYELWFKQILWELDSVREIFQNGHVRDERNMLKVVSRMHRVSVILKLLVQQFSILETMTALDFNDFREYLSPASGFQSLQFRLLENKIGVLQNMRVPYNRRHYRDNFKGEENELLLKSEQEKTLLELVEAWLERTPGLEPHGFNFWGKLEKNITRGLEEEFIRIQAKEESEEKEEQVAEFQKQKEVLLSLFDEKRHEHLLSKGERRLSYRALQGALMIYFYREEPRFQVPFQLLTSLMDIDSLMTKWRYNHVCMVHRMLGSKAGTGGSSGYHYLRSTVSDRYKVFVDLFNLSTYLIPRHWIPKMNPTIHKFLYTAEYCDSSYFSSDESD
Sequence of Indoleamine 2,3-dioxygenase 1 (P14902 whole entry): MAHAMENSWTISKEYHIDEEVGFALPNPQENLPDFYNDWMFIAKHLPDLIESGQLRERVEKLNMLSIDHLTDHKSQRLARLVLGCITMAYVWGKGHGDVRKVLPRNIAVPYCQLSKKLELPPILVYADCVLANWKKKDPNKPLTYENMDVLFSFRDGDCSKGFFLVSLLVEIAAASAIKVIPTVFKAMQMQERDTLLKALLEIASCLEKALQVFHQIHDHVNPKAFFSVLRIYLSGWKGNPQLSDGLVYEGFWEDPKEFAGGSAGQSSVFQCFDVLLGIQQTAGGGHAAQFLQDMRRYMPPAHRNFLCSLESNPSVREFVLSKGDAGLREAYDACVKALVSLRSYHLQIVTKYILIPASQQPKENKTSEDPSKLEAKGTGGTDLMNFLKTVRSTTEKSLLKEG

In the case of `COc1cc(Nc2cc(NC(C)=O)cc3[nH]c(C(=O)O)cc23)cc(OC)c1OC`, the inhibition in vivo at 50 mg/kg in data set [1] came to 43.2%. For the same molecule, the inhibition (in general, how much of the control response was suppressed) in data set [2] was determined as 77.7%; in data set [7] it was 55.9%. The IC50 (in general, the concentration that gives 50% inhibition) in data set [3] amounted to 7.12 µM; in data set [5] it was 3.18 µM. In addition, in data set [4], the Activity result was “Non-Toxic”. Also, the inhibition in vivo at 100 mg/kg in data set [6] is 44.7%. Besides, in data set [8], the outcome was Active.
